PGE2 EP2 inh – inhibitors of human EP2 prostaglandin E2 receptor; inhibition, % at 25 µM; AID 1422; actives 0.52% (n = 260,000); P43116; C6 glioma cells expressing human EP2, cAMP TR-FRET; cells stimulated with saturating PGE2;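 active = percent inhibition above 40 after rounding to a whole number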;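 also: rat C6 glioma host cells with rolipram phosphodiesterase inhibitor present; the protocol text gives 20 µM as final concentration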
Target sequence (P43116 whole entry, looked up): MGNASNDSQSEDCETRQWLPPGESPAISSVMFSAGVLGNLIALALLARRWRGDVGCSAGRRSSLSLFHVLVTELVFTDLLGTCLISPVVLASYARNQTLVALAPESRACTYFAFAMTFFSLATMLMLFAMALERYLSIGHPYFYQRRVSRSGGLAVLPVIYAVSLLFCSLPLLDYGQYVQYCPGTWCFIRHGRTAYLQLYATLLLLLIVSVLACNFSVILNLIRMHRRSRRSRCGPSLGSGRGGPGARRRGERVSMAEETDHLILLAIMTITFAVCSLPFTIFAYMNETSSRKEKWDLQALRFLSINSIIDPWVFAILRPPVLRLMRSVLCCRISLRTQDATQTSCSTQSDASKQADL
NPY-Y2 PAM-ag – potentiates or activates human NPY-Y2 receptor | actives 0.45% (n = 220,000) | cells expressing NPY-Y2, potentiator/agonist read-out | P49146 | activation, % at 3.6 µM; in the data active = activation above about 27%;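 also: cells stimulated with NPY near EC25 plus isoproterenol at EC100; 0% = vehicle plus submaximal agonist and 100% = vehicle plus saturating agonist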
EP2 modulator – modulates human prostaglandin E2 receptor EP2 signaling; P43116; EP2-expressing cells, cAMP HTRF FRET, PGE2 co-stimulation; induction, % at 25 µM; actives 0.83% (n = 260,000); AID 940;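 active = compounds whose cAMP rise, as percent of the full-agonist control response, exceeds 60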;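 also: rat C6 glioma line stably carrying human EP2 under a CMV promoter; the protocol text gives 20 µM as final concentration; 100% = response of wells given 1 µM PGE2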
NPY-Y1 PAM-ag – potentiates or activates human NPY-Y1 receptor. P25929. NPY-Y1 expressing cells, potentiator/agonist activation. activation, % at 3.6 µM. actives 0.37% (n = 220,000); in the data active = activation above about 33%, passing the limit was not always enough;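 also: cells stimulated with NPY at EC10 then isoproterenol at EC100; 0% = low agonist plus stimulus and 100% = saturating agonist plus stimulus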
NPY-Y2 antag – antagonists of human neuropeptide Y receptor Y2; inhibition, % at 2.7 µM; actives 0.99% (n = 140,000); AID 793; NPY-Y2 expressing cells, antagonist mode; in the data active = inhibition above about 17%;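 also: 0% = vehicle with agonist challenge and 100% = reference antagonist with challenge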
NPY Y1 blocker – blocks the human neuropeptide Y Y1 receptor; inhibition, % at 3.6 µM; HEK293-CNG Y1 cells, membrane potential fluorescence; NPY at EC95, then isoproterenol; actives 1% (n = 200,000); P25929;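 active = inhibition above the campaign mean inhibition of all tested compounds plus 3 SD, cut at about 20% in these data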;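 also: 0% = DMSO wells given NPY plus isoproterenol and 100% = isoproterenol alone without NPY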
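Material: Y1- and CNG-channel-expressing HEK293 cells / Probe or stimulus: NPY 25 nM then isoproterenol 1 µM plus Ro 20-1724 25 µM / Doses: 3.6 µM single dose, DMSO 0.4% / Schedule: compound incubation 1 h at room temperature, readout 45 min post-stimulation / Signal: membrane potential fluorescence / Benchmarks: isoproterenol-only wells as full block versus NPY-plus-isoproterenol wells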
The depositor's hits bear a star; nt = not tested or not shown; ! = not active in a repeat. In the library only some 2.8% were active in any assay of this set; here they are far more common.

SMILES | PGE2 EP2 inh | NPY-Y2 PAM-ag | EP2 modulator | NPY-Y1 PAM-ag | NPY-Y2 antag | NPY Y1 blocker
Cn1nc(-c2ccccc2)c(-c2nc(-c3cccc(Cl)c3)no2)c1Cl | 14 | -12 | 38 | 3 | 0 | 6
COc1ccccc1NC(=O)Cc1noc(CSc2cccc[n+]2[O-])n1 | 7 | -5 | 22 | 11 | -1 | 4
CCC1(C)CC2(CCCN(CCC(=O)c3ccccc3)C2)CCO1 (stereo not drawn) | 81*! | -3 | -94 | 6 | nt | 5
Nc1cc2nc3ccccc3oc-2cc1=O | 42* | 14 | -40 | 13 | nt | nt
COn1c(SCc2cccnc2)nc2ccccc2c1=O | 0 | -18 | 10 | -3 | 1 | 5
COc1ccc2[nH]c3c(C)c4ccncc4c(C)c3c2c1 | 87* | 24 | -46 | 14 | nt | nt
CC(C)C(=O)N1CCN(c2ccccc2NC(=O)Cc2ccc(Cl)cc2)CC1 | 13 | -6 | 25 | -6 | 20* | 44*
COc1cccc(CC(=O)NC(CC(C)C)c2nc3cccnc3n2C)c1 (stereo not drawn) | nt | nt | -12 | nt | nt | nt
CC1(O)C(=O)c2ccccc2N(c2ccccc2)C1=O (stereo not drawn) | 10 | -1 | 16 | -9 | 5 | 5
Cc1cccc2cc(C(c3nnnn3Cc3ccc(F)cc3)N3CCCCCC3)c(=O)[nH]c12 (stereo not drawn) | 22 | nt | 67* | nt | nt | nt
O=C(CN1CCC(O)(c2ccccn2)CC1)Nc1ccccc1N1CCCCCC1 | nt | nt | 57 | nt | nt | nt
COc1ccc2c(c1)cc(C)c1nnc(SCC(=O)N3CCCc4ccccc43)n12 | 6 | nt | -21 | nt | nt | nt
C[C@H]1[C@H](C)CC[C@]2(C(=O)O)CC[C@]3(C)C(=CCC4[C@@]5(C)C[C@@H](O)[C@H](O)[C@@](C)(CO)C5[C@H](O)C[C@]43C)[C@H]12 (stereo partly drawn) | 14 | nt | -1 | nt | nt | nt
COc1ccc(/C=N/NC(=O)c2sccc2OCc2ccc(F)cc2)cc1OC | 11 | -27 | 8 | -21 | 26* | 12
Clc1ccc(-c2cc3ccccc3nc2N2CCOCC2)cc1 | 7 | -9 | 54 | -24 | nt | 5
O=C(COc1ccccc1)Nc1cc(C(F)(F)F)ccc1N1CCOCC1 | 9 | nt | 52 | nt | nt | nt
CCN(c1ccccc1)c1nc(C#N)nc(N(CC)c2ccccc2)n1 | 4 | -19 | 42 | 13 | nt | nt
O=C(N/N=C/c1ccc(F)cc1)c1sccc1OCc1ccc(F)cc1 | 10 | -39 | 42 | -50 | 23* | 11
O=C(NC1CCCCC1)C(c1ccc(F)cc1)N(Cc1ccco1)C(=O)Cn1nnc2ccccc21 (stereo not drawn) | 8 | 1 | 23 | -17 | 36* | 23*
COC(=O)CSc1nc2ccc(NC(=O)CSc3nnnn3Cc3ccccc3)cc2s1 | 48* | 105* | -43 | 109* | -2 | -11
COc1cccc2c(=S)c(CCC(C)=O)c(C)[nH]c12 | 7 | 9 | 63* | 8 | 1 | 4
Cc1cccc(C2(O)CCN(CC(O)c3ccc4ccccc4c3)CC2)c1 (stereo not drawn) | 3 | nt | -71 | nt | nt | nt
CC(NC(=O)CC(c1ccccc1)c1cc(Cl)ccc1O)c1ccccc1 (stereo not drawn) | 5 | 25 | -44 | 19 | 2 | 1
COc1cc2c(cc1OC)-c1cc(N3CCCCCC3)nc(=O)n1CC2 | 0 | -3 | 31 | -23 | 32* | 24*
NC(=O)CSc1nnc(-c2ccncc2)n1Cc1ccco1 | 10 | nt | 17 | nt | nt | nt
SMILES | PGE2 EP2 inh | NPY-Y2 PAM-ag | EP2 modulator | NPY-Y1 PAM-ag | NPY-Y2 antag | NPY Y1 blocker
CCCc1nnc(SCC(=O)NC(C)C)n1C | 9 | nt | -17 | nt | nt | nt
CC(C)C(=O)N1CCN(c2ccc(NC(=O)COc3ccccc3)cc2)CC1 | 8 | nt | -57 | nt | nt | nt
COc1ccc(CN(C(=O)Cc2c[nH]c3ccccc23)C(C(=O)NC2CCCCC2)c2ccc(C)o2)cc1 (stereo not drawn) | 8 | -5 | 8 | 16 | 4 | 9
O=C(Cc1cn(Cc2cccc(Cl)c2)c2ccccc12)N1CCCCCC1 | 7 | 17 | 40 | -16 | 7 | 7
Cc1nn(-c2cc(C)c3ccccc3n2)c2c1CCC2 | 0 | 22 | 64* | -12 | 4 | 6
Cc1cc(Cl)nc2ccc(Cc3ccc4nc(Cl)cc(C)c4c3)cc12 | 42*! | -74 | -13 | -29 | nt | nt
COc1ccc(C2=NN(CCN(C)C)C(=O)c3cc4ccccc4n3C2)cc1 | nt | nt | -47 | nt | nt | nt
C=CCOc1nnc(OCC=C)c2ccccc12 | 8 | nt | 59 | nt | nt | nt
COc1ccc(CN2CCN(C(=O)c3c(OC)cccc3OC)CC2)c(OC)c1OC | 6 | nt | -33 | nt | nt | nt
CN(C)CCCN(C(=O)c1ccc(S(=O)(=O)N(C)C)cc1)c1nc2cc3c(cc2s1)OCO3 | 9 | -4 | -32 | -6 | nt | 11
COc1ccccc1N1CCN(CC(O)COc2cccc3ccccc23)CC1 (stereo not drawn) | 20 | 66*! | -9 | 88* | 6 | -7
NC[C@H](O)c1ccc(O)c(O)c1 | 17 | nt | 72* | nt | nt | nt
CN=Cc1c(NC)nc2c(C)cccn2c1=O | 10 | -9 | -15 | 17 | 1 | 2
CN(C)CCCN1C(=O)C(O)=C(C(=O)c2cc3ccccc3o2)C1c1ccccc1 (stereo not drawn) | nt | -13 | 62* | -10 | 2 | -2
Oc1ccccc1C=NCCCCCCN=Cc1ccccc1O | 5 | 4 | 62* | -6 | nt | nt
COc1ccc2c(c1)sc(N)[n+]2Cc1cc(C)cc2cccnc12 | 5 | -5 | 26 | -58 | 48* | 49*
CSc1nc(-c2ccccc2)c2cc(Cl)ccc2n1 | 7 | 5 | 62* | 1 | 3 | -3
Cn1c(=O)c2c(nc(N/N=C/c3ccccc3C(=O)O)n2C)n(C)c1=O | 44* | nt | 17 | nt | nt | nt
COc1ccc(C(CC(=O)O)NC(=O)c2cccs2)cc1 (stereo not drawn) | 10 | -1 | -1 | 8 | 0 | 0
CC(C)(C)c1ncc(C(=O)N2CCc3c([nH]c4ccc(Cl)cc34)C2)cn1 | 8 | nt | -87 | nt | nt | nt
CC(=O)Nc1ccc(OC(F)(F)C(F)F)c(NC(C)=O)c1 | 3 | 3 | 3 | -6 | -2 | 2
Cc1cccc2cc(CN(CC3CCCO3)C(=S)NC3CCCCC3)c(=O)[nH]c12 (stereo not drawn) | 6 | nt | 19 | nt | nt | nt
COc1ccccc1CCCNC(=O)c1cc(-c2ccccn2)n[nH]1 | 3 | nt | -75 | nt | nt | nt
Cc1ccc(-c2nnc(CSc3nnc(COc4ccccc4)n3-c3ccccc3)o2)cc1 | 12 | -8 | -12 | -27 | 15 | 13
COc1ccc2cc(C)c3nn(Cc4cccnc4)c(=O)n3c2c1 | nt | nt | 7 | nt | nt | nt
